Sampled rows, rich in hits. Any-hit rate of the full collection: about 0.55%.
ABCG2 inh – ABCG2 efflux pump inhibitors, primary screen, multiplex with ABCB1, IgMXP3 cells, flow cytometry. inhibition, % at 6.6 µM. actives 0.1% (n = 190,000). JC-1 efflux. Broad substrate specificity ATP-binding cassette transporter ABCG2 (Homo sapiens), Q9UNQ0;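 active means inhibition above 80%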;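 further: 0% = DMSO and 100% = nicardipine control wells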
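Test system: IgMXP3 (ABCG2) plus far-red-tagged CCRF-Adr (ABCB1) cells. Reagent: JC-1 dye as substrate. Timing: 10 min exposure at 25 °C with rotation, no wash. Measured by: flow cytometric JC-1 green MFI at 530 nm. Read-out: percent efflux inhibition, scaled nicardipine 100% to DMSO 0%. Control set: nicardipine and DMSO wells.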
HSV augment – enhancers of HSV replication in host cells, fold increase, host cell viability; AID 1956, 2009; HSV replication augmentation in cells; maximum fold increase; actives 0.005% (n = 220,000); in the data active means maximum fold increase above about 1.5; inconclusive means no clear call, values can overlap the other calls; tested in PC3 cells
Rad51 HR inh – human RAD51 strand exchange inhibitors, primary screen, biochemical, fluorescence; hRad51 DNA strand exchange, fluorescence dequenching; inhibition, % at 10 µM; actives 0.085% (n = 200,000);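 active means inhibition above 40% at the single screening dose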;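 further: 0% = DMSO control wells and 100% = blanks with heterologous ssDNA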
Target sequence (Q06609 whole entry, looked up): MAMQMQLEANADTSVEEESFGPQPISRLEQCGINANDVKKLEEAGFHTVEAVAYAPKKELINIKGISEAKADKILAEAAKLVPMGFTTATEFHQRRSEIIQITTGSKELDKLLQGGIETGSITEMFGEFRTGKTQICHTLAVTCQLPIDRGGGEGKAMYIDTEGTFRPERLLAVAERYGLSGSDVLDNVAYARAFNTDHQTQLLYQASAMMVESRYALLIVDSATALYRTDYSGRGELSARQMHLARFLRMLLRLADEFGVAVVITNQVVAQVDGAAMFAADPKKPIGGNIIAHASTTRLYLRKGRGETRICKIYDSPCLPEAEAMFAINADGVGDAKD
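Test system: preformed human Rad51 ssDNA filaments; also added: Donor/quencher-labelled 47-bp dsDNA substrate; doses: 10 µM final, single point; times: 37 °C 15-min filament assembly, 30-min compound preincubation, 15-min exchange; detection: FRET fluorescence dequenching, excitation 485 nm, emission 520 nm; read-out basis: Fluorescence-based percent inhibition, control- and blank-normalised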
ABCB1 block – ABCB1 efflux pump inhibitors, primary screen, cell-based, multiplex, flow cytometry, ABCG2 counter-screen; ATP-dependent translocase ABCB1 (Homo sapiens), P08183; CCRF-Adr cells, JC-1 efflux; inhibition, % at 6.6 µM; actives 0.067% (n = 190,000); in the data active means inhibition above about 40%;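 further: 0% = vehicle and 100% = reference inhibitor; higher value means more JC-1 retained so stronger ABCB1 efflux block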
ABCB6 inh MLPCN – ABCB6 transporter inhibitors, primary screen, K562-ABCB6 cells, flow cytometry, MLPCN library; actives 0.19% (n = 360,000); fluorescence ratio to DMSO, % at 10 µM; ATP-binding cassette sub-family B member 6 (Homo sapiens), Q9NP58; K562-ABCB6 porphyrin accumulation, 1 h; active compounds read low;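 active means fluorescence ratio to DMSO below 75%, the collection mean minus 3 SD; inconclusive means too few cells collected in the well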;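 further: signal is porphyrin accumulated inside mitochondria; 100% equals median channel fluorescence of DMSO control wells; lower ratio means ABCB6 inhibition with less porphyrin fluorescence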
p97 inhibitor – inhibitors of human p97 ATPase, primary screen, biochemical | Transitional endoplasmic reticulum ATPase (Homo sapiens), P55072 | recombinant p97 ATPase, Kinase-Glo ATP luminescence, 3 h | actives 0.42% (n = 220,000) | inhibition, % at 8 µM | AID 1481, 2009; in the data active means inhibition above about 15%;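 further: 0% = DMSO vehicle and 100% = wells lacking enzyme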
* hit, by the source's call; i = inactive; ? = inconclusive; nt = not tested or not shown.

SMILES	ABCG2 inh	HSV augment	Rad51 HR inh	ABCB1 block	ABCB6 inh MLPCN	p97 inhibitor
Cc1onc(-c2c(Cl)cccc2Cl)c1C(=O)O/N=C(\C#N)c1ccccc1	nt	i	5	nt	96	15*
CCOC(=O)C1CCCN(C(=O)c2oc3ccccc3c2C)CC1 (centres undefined)	nt	nt	nt	nt	102	nt
CC(=O)O/N=C/c1c(N2CCOCC2)n(C)c2ccccc12	29	i	-3	-1	52*	7
O=C(NCc1ccccc1)c1cc(C2CCCN(C(=O)c3ccccc3)C2)on1 (centres undefined)	nt	nt	nt	nt	104	nt
Cc1ccc(-n2nc3c(=O)n(CC(=O)NC(C)CCc4ccccc4)nc(C)c3c2C)cc1 (centres undefined)	nt	nt	nt	nt	98	nt
O=C(Nc1ccccc1)C1=C(c2ccccc2)S(=O)(=O)CCS1(=O)=O	7	i	42*	2	97	7
O=C1c2ccccc2S(=O)(=O)N1CCCN1C(=O)c2ccccc2S1(=O)=O	nt	nt	nt	nt	97	nt
Cc1ccc(NC(=O)C2c3ccccc3-c3ccccc32)cc1	nt	nt	nt	nt	96	nt
COCCN1Cc2cccc(C(=O)Nc3cc(C)cc(C)c3)c2C1=O	82*	i	-1	26	94	1
O=C1CCc2cc(S(=O)(=O)NC(C(=O)N3CCN(c4ccccn4)CC3)c3ccccc3)ccc2N1 (centres undefined)	8	i	41*	1	95	5
COc1ccc(C(=O)O)cc1NC(=S)NC(=O)C(c1ccccc1)c1ccccc1	nt	nt	nt	nt	97	nt
COc1cc2c(cc1OC)C1=C(C#N)CC/C(=N\S(=O)(=O)c3cccc(Cl)c3)N1CC2	8	i	2	3	73*	5
CC(C)C(=O)NC(=S)Nc1ccccn1	30	i	-1	1	88	20*
O=C(NC1CCCC1)C(c1ccco1)N(Cc1ccccc1)C(=O)c1csnn1 (centres undefined)	-1	i	-4	0	94	-10
CCOC(=O)c1c(C)[nH]c(C(=O)N/N=C/c2ccc(Br)cc2)c1C	-1	nt	-3	0	74*	-4
Cc1onc(-c2c(Cl)cccc2Cl)c1C(=O)Nn1cnnc1	8	i	44*	0	99	-5
CCCN(CCC)C(=O)CSc1nc2ccccc2c(=O)n1C1CCCC1	44	i	2	52*	95	-6
COc1ccc(NC(=O)C2C(c3ccccc3)C2(Cl)Cl)cc1 (centres undefined)	nt	i	-3	nt	95	8
Cc1nnc(SCC(=O)c2ccc(Cl)cc2)s1	15	i	41*	0	106	2
CN(c1ccccc1)S(=O)(=O)c1ccc(NC(=O)c2nc(S(C)(=O)=O)ncc2Cl)cc1	nt	nt	nt	nt	40*	nt
CN1C(=O)[C@H]2[C@@H](c3ccc(C(F)(F)F)cc3)N[C@]3(CCCN(Cc4ccc(Br)cc4)C3=O)[C@H]2C1=O	nt	nt	nt	nt	96	nt
COC(=O)c1ccc(CSc2nc3scc(-c4cccs4)c3c(=O)[nH]2)o1	0	i	-10	0	59*	12
CC(C)(CO)NCc1ccc(Br)cc1	3	i	43*	1	106	2
COC(=O)[C@]12CCCCC=C1N(Cc1ccco1)C(=O)[C@H](CC(=O)N1CCCCC1)C2	nt	nt	nt	nt	96	nt
CCOC(=O)CN1C(=O)N[C@@H](CCc2ccccc2)[C@@H](C(=O)OC)[C@H]1C	nt	i	53*	nt	99	nt
SMILES	ABCG2 inh	HSV augment	Rad51 HR inh	ABCB1 block	ABCB6 inh MLPCN	p97 inhibitor
COc1ccc(C2C(=O)c3ccccc3C2=O)c(OC)c1	0	i	100*	0	99	3
CCCOc1ccccc1N/C(=N/c1nc(C)cc(C)n1)NC(=O)COc1ccc(OC)cc1	11	i	97*	1	93	-5
O=S(=O)(Nc1ccc(O)c(CN2CCCCC2)c1)c1ccccc1	2	i	57*	1	103	2
CCS(=O)(=O)c1ncc(Cl)c(C(=O)Nc2ccccc2OC)n1	nt	nt	nt	nt	69*	nt
CN1OC[C@@H]2CN(C(=O)Nc3ccccc3)[C@H](c3ccc(N4CCCCC4)cc3)C[C@@H]21	nt	nt	nt	nt	106	nt
COc1ccccc1NS(=O)(=O)c1ccc(C(=O)N2CCCC(C(F)(F)F)C2)cc1 (centres undefined)	nt	nt	nt	nt	93	nt
O=C(O)CCCN1C(=O)/C(=C/c2ccc(-c3nc4ccccc4s3)o2)SC1=S	1	nt	nt	0	63*	-1
CC(=O)NCCN=Cc1sc2ccccc2c1O	0	i	-2	0	89	0
Cc1ccccc1C(=O)N(C)[C@H]1C[C@H]2c3[nH]c4ccccc4c3CCN2C[C@H]1[C@H](C)O	nt	nt	nt	nt	105	nt
O=C(c1[nH]c(C(F)(F)F)nc1-c1ccccc1)N1CCC2(CC1)C(=O)NCN2c1ccccc1	nt	nt	nt	nt	89	nt
Cc1ccc(-c2noc(CCC(=O)NCC3CCCO3)n2)cc1 (centres undefined)	22	i	6	-1	89	3
Cc1ccc(S(=O)(=O)n2nc(OC(=O)c3ccccc3C)cc2N)cc1	nt	nt	nt	nt	100	nt
O=c1cc(-c2ccccc2Cl)oc2ccc([N+](=O)[O-])c(O)c12	29	i	60*	2	99	5
Cc1cccc(/C=C2\Sc3ccc(C(=O)N4CCCCC4)cc3N(C)C2=O)c1	nt	nt	nt	nt	99	nt
Cc1ccc(S(=O)(=O)/N=c2\sccn2C)cc1	4	i	5	1	88	1
Cc1ccc(CNC(C)(C)CO)cc1	-1	i	16	0	101	-2
COc1ccc(OC)c(-c2c3cc(O)c(=O)cc-3oc3cc(O)c(O)cc23)c1	-20	?	-150	-1	133	22*
O=C1CC(c2ccc(O)cc2)Oc2cc(O)cc(O)c21 (centres undefined)	0	i	-4	0	98	6
COc1ccc(Cl)cc1-c1cc(C(=O)Nc2ccc(Br)cc2)[nH]n1	nt	nt	nt	nt	97	nt
O=C(CCCc1ccncc1)c1ccccc1	nt	nt	nt	nt	107	nt
O=C(CCl)Nc1cn(-c2ccccc2)nc1-c1ccccc1	12	i	8	0	100	15*
Cc1ccc(S(=O)(=O)N2C[C@@H](C)[C@]3(C2)[C@H](O)[C@H](OC(=O)NCc2ccco2)C[C@H]2C(=O)N(c4ccccc4)C(=O)[C@H]23)cc1	nt	nt	nt	nt	102	nt
Cc1nnc(SCC(=O)N2CCc3ccccc32)s1	5	i	1	43*	93	2

Assay outcomes from PubChem BioAssay.
